The target in assay [1] is T1, Leukotriene B4 receptor 1 (Homo sapiens, UniProt Q15722). The assay is described as follows: Compound tested for binding affinity against Leukotriene B4 receptor using radioligand binding assay from Human PMN cells at a concentration of 300 nM. It counts as cell-based. In short, it runs like this: (§1)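 Human PMNs from acid-citrate-dextrose blood, used within 2 h, isolated by dextran sedimentation and Histopaque 1077 with hypotonic erythrocyte lysis. Cells were resuspended in Hanks/5 mM HEPES pH 7.4/1% ovalbumin. Compound in DMSO, 0.5 nM [3H]LTB4 and 3 × 10^6 PMN/mL were incubated 20 min at 4 °C, then GF/B filtered and scintillation counted. Nonspecific binding was defined with 1 µM LTB4. Read-out was % inhibition or IC50.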

For assay [2], the system named is Leukotriene B4 receptor (Cavia porcellus). The assay is described as follows: Compound tested for binding affinity against Leukotriene B4 receptor using radioligand binding assay from guinea pig spleen membranes at a concentration of 300 nM. The note with it: Membrane.
Assay [3] has as its target Leukotriene B4 receptor (Cavia porcellus). The assay is described as follows: Binding affinity for Leukotriene B4 receptor of guinea pig spleen membranes.
Assay [4] concerns the target T1, Leukotriene B4 receptor 1. Briefly: (§2) Compound tested for binding affinity against Leukotriene B4 receptor using radioligand binding assay from Human PMN cells. It counts as cell-based. The method, boiled down: as §1
For assay [5], the target named is T1, Leukotriene B4 receptor 1. Described as §2. Type of assay: cell-based. The method, boiled down:
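Cells were resuspended in Hanks/5 mM HEPES pH 7.4/1% ovalbumin. Compound in DMSO, 0.5 nM [3H]LTB4 and 3 × 10^6 PMN/mL were incubated 20 min at 4 °C, then GF/B filtered and scintillation counted. Nonspecific binding was defined with 1 µM LTB4. Read-out was % inhibition or IC50.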
The source holds these as a separate data set.

T1 sequence (Q15722 whole entry): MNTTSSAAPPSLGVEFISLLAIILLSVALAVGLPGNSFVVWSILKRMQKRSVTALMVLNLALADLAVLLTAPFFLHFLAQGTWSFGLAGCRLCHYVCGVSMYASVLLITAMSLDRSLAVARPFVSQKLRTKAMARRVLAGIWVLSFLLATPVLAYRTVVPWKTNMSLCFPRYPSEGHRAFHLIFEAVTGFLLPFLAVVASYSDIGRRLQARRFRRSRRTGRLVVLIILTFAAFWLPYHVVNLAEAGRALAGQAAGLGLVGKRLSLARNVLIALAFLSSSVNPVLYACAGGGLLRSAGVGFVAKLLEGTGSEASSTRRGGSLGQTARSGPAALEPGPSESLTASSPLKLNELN

Turning to `COC(=O)c1cc(CC(=O)N(C)CCc2ccccc2)ccc1-c1ccccc1`, the values for the I in assay [1] and in assay [2] were 0% and 37%, respectively. Turning to `CN(CCc1ccccc1)C(=O)Cc1ccc(-c2ccccc2)c(C(=O)O)c1`, the IC50 in assay [3] was determined as 27 nM. In the case of `CN(CCc1ccccc1)C(=O)Cc1cc(OCC(=O)O)cc(OCc2ccccc2)c1`, the IC50 in assay [3] stood at 53.3 nM. As for `CN(CCc1ccccc1)C(=O)Cc1ccc(-c2ccccc2)c(/C=C/C(=O)O)c1`, the IC50 in assay [4] was found to be 200 nM; in assay [3] it was 44.6 nM. Turning to `CN(CCc1ccccc1)C(=O)Cc1cc(CC(=O)O)cc(OCc2ccccc2)c1`, the IC50 in assay [3] is 200 nM. For the compound `CN(CCc1ccccc1)C(=O)Cc1ccc(OCc2ccccc2)c(/C=C/C(=O)O)c1`, the I in assay [1] was 27%. The IC50 in assay [3] was 2.27 nM. On to `CN(CCc1ccccc1)C(=O)Cc1ccc(OCc2ccccc2)cc1`, for which the IC50 came to 900 nM in assay [5] and 65.6 nM in assay [3]. With `C/C(=C\c1cc(CC(=O)N(C)CCc2ccccc2)ccc1-c1ccccc1)C(=O)O`, the IC50 in assay [3] is on record as 65 nM. This lies in the double-digit nanomolar range. For the compound `CN(CCc1ccccc1)C(=O)Cc1cccc(OCc2ccccc2)c1`, in assay [3], the IC50 stood at 225 nM. Compared with the last compound, the IC50 is about 3.5-fold higher.

The compound `CN(CCc1ccccc1)C(=O)Cc1ccc(-c2ccccc2)c(CO)c1` registered an I in assay [1] of 18%.

In turn, `CN(CCc1ccccc1)C(=O)Cc1cc(OCc2ccccc2)ccc1C(=O)O` came in with an I in assay [1] of 28%. In assay [3], this compound returned an IC50 of 250 nM. On the same counts, the results for `C/C(=C\C(=O)O)c1cc(CC(=O)N(C)CCc2ccccc2)cc(OCc2ccccc2)c1` are 29% and 143 nM. On the same counts, the results for `CN(CCc1ccccc1)C(=O)Cc1cc(CC(=O)O)cc(OC/C=C/c2ccccc2)c1` are 16% and 1200 nM.

In general, IC50 refers to the concentration needed to halve the response being measured. Read a low IC50 as higher potency.
